Measured values published in ChEMBL document CHEMBL4513216, “Probing the Open Global Health Chemical Diversity Library for Multistage-Active Starting Points for Next-Generation Antimalarials” (ACS Infect Dis, 2020).

Assay: Toxicity liver stage against HepG2, at 10uM
Assay type: cell-based
Design: test concentration 10 uM, cell line HepG2-A16-CD81EGFP
Details: human, HepG2-A16-CD81EGFP cells; read-out: INHIBITION
Method in brief: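 Uninfected HepG2-A16-CD81EGFP cells, 3 × 10^3 per well, 1536-well, plated on prespotted compound at 10 μM final, parasite-free screening media added to match infected plates; puromycin 10 μM positive, DMSO 0.5% negative; run in parallel with 48 h PbLuc assay at 37 °C, 5% CO2; viability by CellTiter-Glo luminescence, normalized to controls.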

Row | SMILES | cytotoxicity at 10 µM
1 | CC(C)Cc1cc(CN2C[C@@H]3CC[C@H]2CN(Cc2cscn2)C3)n[nH]1 | -2.03%
2 | CCc1nc(C)c([C@H]2CN(C)C[C@@H]2C(=O)Nc2cccc3cn[nH]c23)[nH]1 | -3.44%
3 | CC(=O)NC1Cc2ccc(S(=O)(=O)NCCNc3ccccn3)cc2C1 (stereo unspecified) | 0.126%
4 | Cc1nc(CNC(C(=O)N2CCOCC2)C(C)C)oc1C (stereo unspecified) | -4.34%
5 | CC(C)CN1C[C@@H]2C(=O)NC3(CCN(C(=O)c4cccnc4)CC3)[C@@H]2C1 | 5.53%
6 | CCn1ncc(NC(=O)c2cc(C3CC3)nc3c2c(C)nn3C)c1C | -3.32%
7 | CC(C)n1nc(CN2CCOCC2)c2c1CN(C(=O)c1ccno1)C2 | 2.62%
8 | CC(CN1CCOCC1)OC(=O)c1ccccc1I (stereo unspecified) | -6.37%
9 | CCCS(=O)(=O)NC(C)C(=O)NCc1ccc(N2CCN(C)CC2)nc1 (stereo unspecified) | -20.9%
10 | Cc1nc(NC(=O)N[C@H](CO)c2ccccc2)sc1C | -7.32%
11 | CC(Cn1cccn1)NCc1csc(-c2ccc(F)cc2)n1 (stereo unspecified) | -67.9%
12 | COCc1ccc(C(=O)NCCCNc2ccc(C(F)(F)F)cn2)cc1 | 2.13%
13 | CC(C)c1sc(Cl)nc1C(=O)N1CCN(c2ccccn2)CC1 | -43.8%
14 | CN1CCOC(CNC(=O)Cc2coc(-c3ccccc3)n2)C1 (stereo unspecified) | -25.1%
15 | COCC(=O)N1CCN(CC2CC2)c2ncccc2C1 | -100%
16 | COCCNC(=O)NCc1cc(-c2cccs2)n(C2CCCC2)n1 | -10.5%
17 | Cc1c[nH]c(CN2CCOC(c3ccc(F)cc3)C2)c(C)c1=O (stereo unspecified) | -1.82%
18 | Clc1ccc(N2CCC(C3CCN(Cc4cccnc4)CC3)C2)nc1 (stereo unspecified) | 13.5%
19 | Cc1cc(N)nc(C2(C)CCCN2C(=O)c2cnccn2)n1 (stereo unspecified) | -27.1%
20 | O=C(CCCn1ccnc1)N1CCC2(CC1)[C@H](O)C[C@@H]2OCCO | 3.31%
21 | Cc1cc(NC(=O)NCc2cccnc2OC(C)C)no1 | -11.5%

Row | SMILES | cytotoxicity at 10 µM
22 | Cc1c(C)n(CC(O)CN2CCOCC2)c2c(Cl)cccc12 (stereo unspecified) | 0.829%
23 | Cc1cnc(C(=O)N2CCCN(Cc3csc(C)n3)CC2)cn1 | -16%
24 | Cc1csc2c(N3CCNC(C(=O)N4CCCC4)C3)ncnc12 (stereo unspecified) | -5.6%
25 | O=C(Nc1ccc(F)cc1F)NC1(CO)CCOCC1 | -40.4%
26 | Clc1cncc(N2CCCC2c2nnc3n2CCCCC3)n1 (stereo unspecified) | -7.44%
27 | Cc1n[nH]c(=O)c2c(NC(=O)CN3CCC(C)CC3)oc(C)c12 | -1.5%
28 | Cc1cnn(CC2CN(Cc3nc4ccccc4s3)CCO2)c1 (stereo unspecified) | 0.639%
29 | CCn1c(CN2CCCN(C(=O)OC)CC2)nc2c(F)cccc21 | -8.6%
30 | CCC(NC1CCN(C(=O)c2ccccc2)CC1)c1cccs1 (stereo unspecified) | -2.62%
31 | c1cc(-c2noc(C3CCC3)n2)cc(N2CCCCC2)n1 | -1.39%
32 | COc1cccc(CN(C)Cc2ccc(C#N)cc2)c1OC | -8.34%
33 | Cc1cc(NC(=O)CN2CCn3c(nnc3C3CC3)C2)no1 | -7.32%
34 | CCNC(=O)CN(CC)C(=O)c1cc(-c2cccc(Cl)c2)no1 | -9.88%
35 | Cc1noc(C)c1-c1nc(NCCN(C)C)ncc1-c1cnccn1 | -9.03%
36 | CN(C)c1ccc(C(=O)N2CCCC(n3cccn3)C2)nn1 (stereo unspecified) | -4.43%
37 | Cc1cc(C2CCCN2Cc2ccc(C(=O)Nc3nccs3)cc2)on1 (stereo unspecified) | -6.03%
38 | Cc1ccoc1C(=O)N1CCC(n2cc(-c3ccsc3)nn2)CC1 | 5.02%
39 | CC(=O)N1CCCC1c1nccc(C)n1 (stereo unspecified) | 1.31%
40 | CC(C)=CCCC1(C)CCC(=O)N(CCc2csc(N)n2)C1 (stereo unspecified) | -4.27%
41 | CC(C)[C@H](C)NC1CCN(c2ccc(-c3cscn3)cc2)CC1 | -50.8%
42 | CCc1cnc(N2C[C@H]3CN(Cc4csc(C)n4)C(=O)[C@H]3C2)nc1 | 9.43%

Row | SMILES | cytotoxicity at 10 µM
43 | O=C(c1cnccn1)N1CCN2C[C@H](OCC3CC3)C[C@H]2C1 | 2.92%
44 | Cc1nnc(N2CCc3cnc(C(C)C)nc3C2)c(C#N)c1C | -143%
45 | Cc1ccc(S(=O)(=O)N2CCC(Oc3cccnn3)CC2)c(C)c1 | 3.47%
46 | Cc1ccc(S(=O)(=O)N2CC[C@@H]3C[C@H](NC(=O)c4ccncc4)[C@@H]32)cc1 | 0.385%
47 | CNc1cncc(C2CCCN2C(=O)c2ccc3oc(C)cc3c2)n1 (stereo unspecified) | 4.52%
48 | CCn1nc(C)c(NC(=O)CN(C)C(C)c2nccs2)c1C (stereo unspecified) | -143%
49 | Cc1cc(C(=O)N2CCCC(n3cncn3)C2)c(C)n1C1CC1 (stereo unspecified) | -3.32%
50 | CCS(=O)(=O)c1ccc2oc([C@H]3CCN(CC4CCCCC4)C3)nc2c1 | 41%
51 | O=c1ccc2c(n1CC1CC1)CCN(c1ncccn1)CC2 | 7.17%
52 | CCN1CC2(CC1=O)CN(C(=O)NC)CCN(S(C)(=O)=O)C2 (stereo unspecified) | -6.29%
53 | CN(Cc1nccn1C)S(=O)(=O)c1cccc(C#N)c1 | 15.1%
54 | CN(C)C(=O)CN1C[C@H]2CC[C@@H](C1)N(C(=O)Cc1ccccc1Cl)C2 | -11.2%
55 | COc1cccc2c1OCC(CNC(=O)CSc1ccccn1)C2 (stereo unspecified) | -135%
56 | Cc1nnc2ccc(NCC3(N4CCCCC4)CCOCC3)nn12 | -3.59%
57 | Cc1cc2nc(SCC(=O)N3CCOCC3)n(C(C)C)c(=O)c2[nH]1 | 11%
58 | COc1cc(-c2nc(CN(CCO)CCO)c(C)o2)ccc1F | -10.2%
59 | CS(=O)(=O)N1CCC[C@H]1c1ncnn1-c1ccc2c(c1)OCO2 | -12.8%
60 | Cc1cnccc1CN1C[C@@H](O)[C@H](Oc2cccc(F)c2)C1 | 2.21%
61 | O=C(NCc1ccc(-n2cncn2)nc1)c1cc(Cl)ccn1 | 2.8%
62 | CC(C)Nc1ncnc2c1CCN(C(=O)CN(C)C)CC2 | -70.9%
63 | CCC(C)NC(=O)Nc1cccc(OCCCC#N)c1 (stereo unspecified) | -2.01%

Row | SMILES | cytotoxicity at 10 µM
64 | O=C(c1ccc(S(=O)(=O)N2CCNCC2)cc1)N1CCCC(O)C1 (stereo unspecified) | 8.48%
65 | CC(=O)N1Cc2ccccc2CC1C(=O)Nc1cc(C)ccn1 (stereo unspecified) | -4.5%
66 | Cc1ccc(F)c(-n2nnc(C(=O)O)c2-c2ccncc2)c1 | -4.89%
67 | CNC(=O)[C@@H](c1ccccc1OC)N1CCC[C@H]1C(=O)NC1CC1 | -4.39%
68 | CNC(=O)[C@@]12CCO[C@@H]1CCN(Cc1scnc1C)C2 | 6.12%
69 | CCN(Cc1noc(C2CCC2)n1)C(=O)c1cnc2ccccc2c1 | 8.59%
70 | O=C(C1CCCO1)N1CCCn2c(nnc2Cn2ccnc2)C1 (stereo unspecified) | 15.7%
71 | N#Cc1ccc(C(=O)N2CCC3(CC2)CC3)cc1 | 3.56%
72 | CCCC1CCCN(Cc2csc(-c3ncccn3)n2)CC1 (stereo unspecified) | 13.6%
73 | CC(C)(C)CN[C@@H]1CO[C@H](CNC(=O)Nc2ccccc2)[C@H]1O | 6.98%
74 | Fc1ccccc1CN1CCC[C@H](Cn2nnc(-c3cccs3)n2)C1 | -0.152%
75 | Cc1ncc(S(C)(=O)=O)c(N(C)CCCc2cnn(C)c2)n1 | -1.07%
76 | COCCn1ccnc1CN1CCc2[nH]cnc2C1c1cccc(O)c1 (stereo unspecified) | -2%
77 | Cc1c(Cl)cccc1S(=O)(=O)NCC(O)c1cccn1C (stereo unspecified) | -5.15%
78 | CC(C(=O)NC1CC1)S(=O)(=O)Cc1nc(Cc2ccccc2)no1 (stereo unspecified) | 5.42%
79 | COc1cccc(C(=O)Oc2cc(=O)n3cccc(C)c3n2)c1 | 6.36%
80 | c1cc(CN2CCCC2)cc(-n2ccnc2-c2ccncc2)c1 | -1.37%
81 | Cc1ccsc1C(=O)N1CCc2ncc(CN3CCCC3)n2CC1 | -111%
